From ChEMBL document CHEMBL1777756, “Discovery of Novel Benzo[a]phenoxazine SSJ-183 as a Drug Candidate for Malaria” (ACS Med Chem Lett, 2010)

Columns and labels:
L6 = assay: Cytotoxicity against rat L6 cells; format: cell-based
Summary of the method: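 Cytotoxicity was tested against L-6 rat myoblasts, with IC50 determined. Values are the mean of two independent assays.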

Plasmodium falciparum = assay: Antimalarial activity against chloroquine and pyrimethamine resistant Plasmodium falciparum K1; format: functional, organism-based
Summary of the method: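 IC50 was determined in vitro against the chloroquine- and pyrimethamine-resistant P. falciparum K1 strain. Values are the mean of two independent assays.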

[1] = Selectivity index, ratio of IC50 for rat L6 cells to IC50 for Plasmodium falciparum K1; format: toxicity, cell-based; conditions: read-out: Ratio IC50
Summary of the method: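 Selectivity index is IC50 against L-6 cells divided by IC50 against chloroquine/pyrimethamine-resistant P. falciparum K1. Each IC50 is the mean of two independent assays.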

Plasmodium berghei [2] = assay: Antimalarial activity against Plasmodium berghei NK-65 infected in ICR mouse assessed as inhibition of parasitemia at 100 mg/kg, po administered as single dose on day 1 measured on day 4; format: functional
Summary of the method: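 Compound was formulated at 100 mg/kg in 5% glucose/10% ethanol or in 7% Tween 80/3% ethanol. The suspension was given as a single oral dose on day 1 to female ICR mice infected with P. berghei NK-65. Parasitemia was determined on day 4 after infection. Treated-group mean is expressed as percent difference from the control-group mean.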

Plasmodium berghei [3] = assay: Antimalarial activity against Plasmodium berghei NK-65 infected in ICR mouse assessed as survival days at 100 mg/kg, po administered as single dose (reference value: 6 days); format: functional
Summary of the method: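 Female ICR mice infected with P. berghei NK-65 received a single oral dose of 100 mg/kg on day 1. The compound was given as a suspension in 5% glucose/10% ethanol or in 7% Tween 80/3% ethanol. Parasitemia was read on day 4 as percent reduction relative to untreated controls, and mean survival days were recorded.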

| SMILES | IC50 (L6) [nM] | IC50 (Plasmodium falciparum) [nM] | selectivity ratio [1] | inhibition in vivo at 100 mg/kg (Plasmodium berghei [2]) [%] | MSD (Plasmodium berghei [3]) [days] |
| --- | --- | --- | --- | --- | --- |
| CC[N+](CC)=c1ccc2nc3c(ccc4ccccc43)oc-2c1 | 3820 | 606 | 6.3 | – | – |
| CCN(CC)c1cc(C)c2nc3c4ccccc4/c(=N/c4ccncc4)cc-3oc2c1.Cl.Cl | 86600 | 180 | 481 | 99.7 | 13 |
| CCN(CC)c1ccc2nc3c4ccccc4/c(=N\c4ccccn4)cc-3oc2c1 | 15800 | 15 | 1050 | > 99.9 | 8.3 |
| CCN(CC)c1ccc2nc3c4ccccc4/c(=N/c4cc[n+](C)cc4)cc-3oc2c1.[I-] | 1560 | 9 | 174 | 22 | 6.6 |
| CCN(CC)c1ccc2nc3c4ccccc4/c(=N/c4ccccc4)cc-3oc2c1.Cl | 165000 | 191 | 863 | 0 | 6.3 |
| CN(C)c1ccc2nc3c4ccccc4/c(=N/c4ccncc4)cc-3oc2c1 | 165000 | 8.1 | 20400 | > 99.9 | 10 |
| CCN(CC)c1ccc2nc3c4ccccc4c(=O)cc-3oc2c1 [NILE RED] | 65900 | 868 | 76 | 15 | 6.3 |
| CCN(CC)CCCC(C)Nc1ccnc2cc(Cl)ccc12 (stereo not given) [CHLOROQUINE] | – | – | – | > 99.9 | 12.6 |
| CCN(CC)c1ccc2nc3c4ccc(Br)cc4/c(=N/c4ccccn4)cc-3oc2c1 | > 190000 | 38 | > 5010 | 12.7 | 6.3 |
| CCCCN(CCCC)c1ccc2nc3c4ccccc4/c(=N/c4ccncc4)cc-3oc2c1.Cl.Cl | 63800 | 195 | 327 | 5.6 | 6.3 |
| CCN(CC)c1ccc2nc3c4ccccc4/c(=N/c4cc[n+](Cc5ccccc5)cc4)cc-3oc2c1.[Cl-] | 750 | 24 | 31 | 39 | 7.3 |
| CCN(CC)c1ccc2nc3c4ccccc4/c(=N\c4ncccn4)cc-3oc2c1 | 13600 | 5 | 2730 | 3.3 | 6.3 |
| CCN(CC)c1ccc2nc3c4ccccc4/c(=N\c4cccnc4)cc-3oc2c1 | 117000 | 23 | 5090 | 62.7 | 10 |
| CCN(CC)c1ccc2nc3c4ccccc4/c(=N\c4ncc(Cl)cc4Cl)cc-3oc2c1 | 180000 | 63 | 2860 | 14.7 | 6.3 |
| CCN(CC)c1ccc2nc3c4ccc(Br)cc4/c(=N/c4ccncc4)cc-3oc2c1 | > 190000 | 11 | > 17300 | 14.2 | 6.6 |
| CCN(CC)c1ccc2nc3c4ccccc4/c(=N\c4ccc5ccccc5n4)cc-3oc2c1 | 67900 | 27 | 2520 | 81 | 10.3 |
| c1ccc2/c(=N/c3ccncc3)cc3oc4cc(N5CCOCC5)ccc4nc-3c2c1 | 96900 | 29 | 3340 | 97.9 | 7.3 |
| CC[N+](CC)=c1ccc2nc3c(cc(N)c4ccccc43)oc-2c1.[Cl-] [NILE BLUE HYDROCHLORIDE] | 43100 | 15.6 | 2760 | 15 | 6.6 |
| CCN(CC)c1ccc2nc3c4ccccc4/c(=N/c4ccc(C)cc4)cc-3oc2c1.Cl | 123000 | 232 | 531 | 0 | 6.3 |
| CCN(CC)c1ccc2nc3c4ccccc4/c(=N/c4nc5ccc(OC)cc5s4)cc-3oc2c1 | 168000 | 112 | 1490 | 11.4 | 6.3 |
| CCN(CCNS(C)(=O)=O)c1cc(C)c2nc3c4ccccc4/c(=N/c4ccncc4)cc-3oc2c1.Cl.Cl | 14800 | 17 | 887 | > 99.9 | 15.7 |
| CCCN(CCC)c1ccc2nc3c4ccccc4/c(=N/c4ccncc4)cc-3oc2c1.Cl.Cl | 67100 | 50 | 1340 | 15.3 | 6.3 |
